Compound activity deposited in PubChem by several laboratories.
Hits are enriched below; roughly 11% of the tested compounds scored in any of these assays.
G6PDH counter – L. mesenteroides G6PDH inhibitors, counter-screen for G6PDH-coupled screening assays, biochemical, Leuconostoc mesenteroides enzyme; glucose-6-phosphate dehydrogenase [Leuconostoc mesenteroides]; Purified L. mesenteroides G6PDH, diaphorase/resazurin coupled fluorescence, 45 min; inhibition, % at 5 µM; hit rate 0.12% among 200,000; AID 1020, 2008
Diaphorase act – compounds boosting diaphorase resazurin reduction – biochemical, uHTS, resorufin fluorescence, counter-screen for diaphorase-coupled primary assays, primary screen | Diaphorase/resazurin coupled assay, 16 min; active compounds read high; 1 = vehicle wells, 0 = NADH-free wells | activation factor at 20 µM | hit rate 0.005% among 190,000 | AID 1229, 2008;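 active means diaphorase activity raised at least twofold by the compound at 20 µM; inactive means activation factor below 2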
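Material: bacterial diaphorase enzyme (C. kluyveri); amount: enzyme 0.07 U/mL final; reagent: NADH substrate 0.114 mM plus resazurin dye 0.1 mM, final; doses: single compound dose of 20 µM, 1% DMSO final; timing: 16 min enzyme reaction, ambient temperature; measured by: fluorescence of resorufin, 544 nm excitation, 590 nm emission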
Diaph inh CS – diaphorase inhibitors and chemical oxidizers, primary screen, counter-screen for diaphorase-coupled primary assays, biochemical, uHTS, resorufin fluorescence; diaphorase resazurin-to-resorufin fluorescence, NADH, 16 min; bacterial (C. kluyveri) enzyme, not human; inhibition, % at 20 µM; hit rate 0.69% among 190,000; AID 1217, 2008;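 active means primary screen inhibition at 20 µM above a set limit, cut at about 50% in these data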
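Benchmarks: positive control wells lacking NADH, neutral wells with DMSO only. System: bacterial diaphorase enzyme (C. kluyveri). Input: 0.14 U/mL diaphorase, enzyme working solution. Detection: resorufin fluorescence, excitation 544 nm, emission 590 nm. Times: 16-min room-temperature incubation before reading.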
WT yeast gro inh – growth inhibition of WT strain, primary screen, mitochondrial fusion inhibitor project, WT and mutant strains, chemical genetic | mitochondrial fusion phenotypic screen | inhibition, % at 10 µM | hit rate 2.1% among 190,000 | AID 1362, 2008; in the data active means inhibition above about 58%; tested in S. cerevisiae
L major viab – Leishmania major promastigote growth inhibition, primary screen | Leishmania major promastigotes, resazurin fluorescence viability | inhibition, % at 10 µM | hit rate 9% among 200,000 | AID 1063, 2008;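 further: promastigotes grown with compound for 44 hours at 28 °C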
Numbers stand for hits; . = inactive; / = no result given. Unless noted, no stated cut-off is given here; in the data, active means inhibition above about 50%; inactive means the rest.

SMILES	G6PDH counter	Diaphorase act	Diaph inh CS	WT yeast gro inh	L major viab
C=CCN(c1cccc(C(F)(F)F)c1)S(=O)(=O)c1cccc(C(=O)OCC(=O)Nc2ccccc2)c1	.	.	.	.	.
COc1ccccc1CN(C)CC(=O)Nc1ccc(Cl)cc1F	.	.	.	.	.
Cc1nnc(Sc2cc(NCCCO)c([N+](=O)[O-])c3nonc23)s1	.	.	59	.	.
COc1ccc(/C=N/Nc2nc(-c3ccc(Cl)cc3)cc(C(F)(F)F)n2)cc1OC	.	.	.	63	.
COc1ccc(N/C=C2\CCOC2=O)cc1	.	.	.	.	.
COc1cccc(NC(=S)N(CCCN2CCCC2)Cc2cccn2Cc2ccc(Cl)cc2)c1	.	.	.	59	91
COC(=O)CSc1nc(C)cc(N2CCOCC2)n1	.	.	.	.	.
CCOC(=O)Cn1c(=O)n(Cc2ccco2)c(=O)c2ccc(C(=O)NC3CCCC3)cc21	.	.	.	.	.
Cc1c(N=C2NC(=O)/C(=C/c3cccc([N+](=O)[O-])c3)S2)c(=O)n(-c2ccccc2)n1C	.	.	.	.	89
O=C(c1ccc(Cl)cc1)C1CCCN(Cc2cccn2-c2cccnc2)C1 (configuration not stated)	.	/	/	.	87
O=[N+]([O-])c1ccccc1Nc1ccccc1	.	.	.	.	.
CCOc1cc(S(=O)(=O)Nc2cc(C)cc(C)c2)ccc1Cl	.	.	.	.	95.7
CCCC(=O)c1c[nH]c(C(=O)NCCCN2CCOCC2)c1	.	.	.	.	.
CCc1c(C)c(C#N)c2nc3ccccc3n2c1NCC1CCCO1 (configuration not stated)	.	.	.	.	68
COCCNCCCOc1ccc(C)cc1Br	.	.	.	.	.
CC1=CC(=C2C(=O)c3ccccc3C2=O)C=C(C)O1	.	.	.	.	.
CC[n+]1c(/C=C(/C)SC)sc2ccccc21	.	.	.	.	82.5
CN(C)c1ccc(N/C=C/C(=O)c2ccccc2)cc1	.	.	.	.	100.3
COc1ccccc1N1CCN(C(CNS(=O)(=O)c2ccc(C)cc2)c2cccnc2)CC1 (configuration not stated)	.	.	.	.	95.9
CCOc1ccc(NC(=O)CCN2CCN(S(=O)(=O)c3ccc(OC)cc3)CC2)cc1	.	.	.	.	.
O=C(CN(C1CCCCC1)C1CCCCC1)N1CCc2ccccc2C1	.	.	.	.	64.3
Cn1cc(CN2C[C@H]3CC[C@H]2C3)c(-c2ccccc2F)n1	.	.	.	.	.
CC(=S)/C=C1\Sc2ccccc2N1C	.	.	.	.	99
CCCCCCCCCCCC(=O)NC(C(=O)OCC)C(O)c1cccc([N+](=O)[O-])c1 (configuration not stated)	.	.	.	.	.
CCNC(=O)C(=O)N/N=C/c1cc([N+](=O)[O-])ccc1O	.	.	53	.	.
SMILES	G6PDH counter	Diaphorase act	Diaph inh CS	WT yeast gro inh	L major viab
O=C(O)c1ccc(-n2nnnc2Oc2cccc3cccnc23)cc1	.	.	.	.	.
COC(=O)COc1cccc(NC(=O)c2ccccc2)c1	.	.	.	.	.
CN1CCN(CCOc2cccc(Cl)c2)CC1	.	.	.	.	.
C=CCNC(=O)c1c(N)n(-c2cccc(S(N)(=O)=O)c2)c2nc3ccccc3nc12	.	.	.	.	84
CN(CC(=O)Nc1ccccc1-c1ccccc1)Cc1ccccc1Cl	.	.	.	70.3	.
Cc1cc(C(=O)COc2ccccc2Cl)c(C)n1-c1ccc2c(c1)OCO2	.	.	.	.	.
O=[N+]([O-])c1ccc(/C=N/N=C/c2ccc([N+](=O)[O-])o2)o1	.	.	.	.	100
O=C1N/C(=C/c2ccc(N3CCCC3)cc2)C(=O)N1c1ccccc1	.	.	.	.	69
COc1cccc(C(=O)NC(=S)Nc2ccc(N(C)C)cc2)c1	.	.	.	.	.
